UPR CHOP act = activators of apoptotic CHOP UPR arm, primary screen, cell-based, CHO-CHOP luciferase reporter, luminescence, uHTS. UPR activation; percent of tunicamycin response over DMSO baseline. activation, % at 10 µM. 330,000 compounds, 0.34% hits;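 active = at 10 µM dose, activation of 40% or more, normalized to positive control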;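 note: 100% = tunicamycin at 10 µg/mL and 0% = DMSO alone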
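Test system: CHO-CHOP cells, stable luciferase reporter of PERK-eIF2a-CHOP signalling | Quantity: 500 CHO-CHOP cells per well | Buffer or medium: F12 plus 10% serum | Compound dosing: 10 µM single point, 0.5% DMSO | Schedule: 6 h compound treatment, 37 °C | Signal: Luciferase luminescence | Control set: Tunicamycin high control, DMSO low control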
CHOP inhibitor = inhibitors of CHOP promoter induction, primary screen, cell-based, unfolded protein response, luciferase reporter | CHO-K1 CHOP-promoter luciferase, tunicamycin-induced, 15-18 h | inhibition, % at 10 µM | 220,000 compounds, 3.8% hits | AID 2732, 2010;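 active = compounds that reduced the stress-induced luciferase reporter signal by more than about 70% of percent inhibition, limit read from the data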;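 note: 0% = tunicamycin plus vehicle and 100% = wells without tunicamycin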
UPR XBP1 act = activators of adaptive XBP1 UPR arm, primary screen, cell-based, CHO-XBP1 luciferase reporter, luminescence, uHTS | activation, % at 20 µM | IRE1-XBP1 UPR activation; percent of tunicamycin response, DMSO as zero | 330,000 compounds, 0.33% hits | AID 463104, 2010;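 active = versus positive control, 20 µM dose yields 30% or more activation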;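 note: 100% = tunicamycin at 10 µg/mL and 0% = DMSO only wells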
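Assay system: CHO-XBP1 luciferase reporter cells; Schedule: 6 h treatment, 37 °C; Detection: glow luminescence from Steady-Glo reagent; Benchmarks: high control tunicamycin 10 µg/mL final, low control DMSO vehicle only.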
V-ATPase pH = regulators of yeast V-ATPase proton pumping, primary screen, pHLuorin cytosolic pH fluorescence; S. cerevisiae; response, % at 10 µM; 350,000 compounds, 0.37% hits; AID 504577, 2011; in the data active = response mostly above about 7.3%, no sharp cut-off; inactive = mostly below about 5.4%; note: actives read high
Tb MetRS inh = T. brucei MetRS inhibitors, primary screen, biochemical, luminescence | methionyl-tRNA synthetase (Trypanosoma brucei brucei) | purified T. brucei MetRS, ATP depletion, Kinase-Glo luminescence | inhibition, % at 11.9 µM | 360,000 compounds, 0.4% hits | AID 624268, 2012;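 active = inhibition above a per-plate cutoff of the control wells' mean inhibition plus 3 SD, cut at about 5.5% in these data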;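 note: 0% = DMSO wells median and 100% = median of wells with control inhibitor compound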
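Assay system: T. brucei methionyl-tRNA synthetase, purified | Medium: HEPES buffer with MgCl2, KCl, DTT, spermine, BSA, pyrophosphatase | Compound: 11.9 µM single point | Incubation: 15 min enzyme-compound preincubation, 2 h reaction, 10 min detection, 25 °C | Measured by: Kinase-Glo luciferase luminescence reporting remaining unconsumed ATP | Measure: % inhibition normalized to control-well medians | Replication: Singlicate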
* marks the source's active call; other numbers are inactive results; . = no result shown. Many of the other results were omitted from the sample, so hits are more common in it than they were.

SMILES	UPR CHOP act	CHOP inhibitor	UPR XBP1 act	V-ATPase pH	Tb MetRS inh
O=[N+]([O-])c1cc(F)cc(F)c1Nc1cc(F)cc(F)c1	.	.	.	-1.0	0.0
COc1cc(C(=O)Oc2cccc(C=O)c2)cc(OC)c1OC	-2.1	18.5	1.6	3.4	-0.1
COc1ccc(CN(C)C(=O)CCl)cc1	.	-53.0	.	0.6	-0.3
O=CNc1cc(-c2cccc(O)c2)cn2c(-c3ccc(F)cc3)cnc12	.	.	.	.	0.0
Cc1cc(C)n2ncc(C(=O)O)c2n1	1.3	-5.7	-0.3	-3.0	-0.8
CCOC(=O)c1cc2c(ccn2C)n1CC(=O)N1CCN(c2ccccc2)CC1	-1.7	-18.8	-3.6	-1.6	-0.9
CCN(CC)S(=O)(=O)c1ccc(C)c(NC(=O)COc2ccc(Cl)cc2Br)c1	6.3	74.4*	3.5	5.6	0.5
COC(=O)c1cc(Cl)c(NC(=O)c2ccc(C(C)(C)C)cc2)cc1OC	1.3	89.4*	-2.4	-6.2	-0.9
Cc1ccc(NS(=O)(=O)c2ccc3c(c2)C(=O)c2ccccc2C3=O)c(C)c1	.	80.4*	.	-1.8	0.0
C=CCNC(=S)NNc1nc2c(c(=O)[nH]1)C1(CCCCC1)Cc1ccccc1-2	1.1	92.7*	2.7	-1.7	-0.2
Cc1nn(-c2ccccc2)c(C)c1NC(=O)COC(=O)CCc1ccccc1	-1.3	.	-3.3	-3.7	-0.1
Cc1cc(Br)ccc1NC(=O)CN(C)C(=O)C1=COCCO1	1.4	.	-1.9	-2.6	0.1
CC(C)NC(=O)c1ccc(-c2ccc(F)c(F)c2)c2ccoc12	.	.	.	.	0.1
Nc1nnc(SCCCC(=O)c2ccc(Br)cc2)s1	4.7	26.1	4.1	0.7	-0.6
O=C1OCCOC2CCCc3oc(C4=CCCCC4)c1c32 (stereo not drawn)	.	.	.	.	0.5
COCCCN1CC(=O)N2C(c3cccc(C)c3)c3[nH]c4ccccc4c3C[C@H]2C1=O (stereo partly drawn)	6.4	.	0.8	1.2	5.5
O=C1[C@@H]2Cc3c([nH]c4ccccc34)C(c3ccccc3)N2C(=O)CN1C1CC1 (stereo partly drawn)	1.1	.	-2.9	3.7	0.3
CC1(C)Cc2c(cnn2-c2ccccc2)-c2c1c1ccccc1n2CC(O)CBr (stereo not drawn)	2.6	95.4*	-4.5	5.9	-0.2
COc1ccc(NN=Nc2nc3c([nH]2)c(=O)n(C)c(=O)n3C)cc1	3.6	8.3	0.0	1.9	-0.5
Oc1c(-c2cc(-c3ccco3)[nH]n2)ccc2ccccc12	6.4	75.0*	4.5	-5.5	-0.6
O=C(NCC(=O)N(c1ccccc1)C(C(=O)NC1CCCCC1)c1cccnc1)c1cccs1 (stereo not drawn)	-1.7	85.6*	-1.0	-2.0	0.0
CCOc1ccc(CN2CCN(CC(O)Cn3c4ccccc4c4ccccc43)CC2)cc1 (stereo not drawn)	4.5	108.1*	10.4	-1.1	-0.6
O=C1N=c2ccccc2=C1c1sc(=S)n(NC(=O)c2ccccc2)c1O	-0.7	94.2*	-1.5	-3.1	0.2
CC(=O)N[C@@H](Cc1c[nH]c2ccccc12)C(=O)OCC(=O)Nc1ccc2c(c1)OCO2	.	.	.	-1.6	-0.2
CCN(CC)c1nc(OCCNC(=O)Nc2ccccc2)nc(N(CC)CC)n1	-1.3	90.0*	-4.1	4.6	-0.3
SMILES	UPR CHOP act	CHOP inhibitor	UPR XBP1 act	V-ATPase pH	Tb MetRS inh
O=C(CNS(=O)(=O)c1ccc([N+](=O)[O-])cc1)N/N=C\c1ccc(O)cc1	-1.6	.	1.5	-0.7	0.1
O=C(Cn1cc(C(F)(F)F)cc(Cl)c1=O)NCCc1ccc(Cl)cc1Cl	-0.9	74.0*	-2.6	-0.6	2.4
Cc1ccc2nc(SC(C)C(=O)NC3CCCC3)[nH]c2c1 (stereo not drawn)	1.1	.	-2.9	4.9	0.3
CCCCOC(=O)Nc1nnc(C(C)C)s1	1.9	-10.6	-0.3	-3.9	0.0
CCS(=O)(=O)N1Cc2ccccc2CC1C(=O)N(C)Cc1ccc(OC)c(F)c1 (stereo not drawn)	0.5	.	4.1	14.9*	-0.1
O=C(Nc1nc2ccccc2s1)C1c2ccccc2Oc2ccccc21	-1.2	84.8*	-4.4	-0.6	-0.9
CCCCCSc1nc2c(cnn2-c2ccccc2)c(=O)[nH]1	-0.3	71.2*	-0.1	-1.8	-1.7
O=C(CCCN1CCOC(c2ccccc2)C1)c1ccc(F)cc1 (stereo not drawn)	0.8	.	-3.4	-1.4	-0.8
Cc1nn(CC(C)C)c(Cl)c1C(=O)N(C)CC(=O)Nc1ccc(Cl)cc1	.	.	.	0.5	0.0
O=C(O)c1ccc(CN2C[C@@H](CO)O[C@@H](n3cnc4c(NCc5ccco5)ncnc43)C2)cc1	.	.	.	.	-0.2
CC(C)c1ccc(-c2nc(N3CCCCCC3)nc3n[nH]c(N)c23)cc1	1.4	80.4*	2.5	2.4	-0.8
CCn1c2ccc(OC)cc2c2nc3ccccc3nc21	-1.9	38.8	12.3	.	.
Cn1nnnc1SCC(=O)Nc1ccc(Oc2ccccc2)cc1	1.1	74.8*	1.8	2.8	-1.2
COc1cc(/C=N/NC(=O)Nc2cccc3nsnc23)cc(OC)c1OC	.	84.1*	.	-4.5	-0.4
COc1cccc(-n2c(SCC(=O)N3CCCCC3)nc3c([nH]c4ccccc43)c2=O)c1	2.9	71.1*	9.0	5.4	-0.3
COCCCNC(=O)Cn1c(=O)oc2cc(S(=O)(=O)N3CC(C)CC(C)C3)ccc21 (stereo not drawn)	-0.1	.	-8.0	20.4*	-0.1
Nc1nc(-c2ccc(Cl)cc2)nn1C(=O)c1cccnc1	3.9	1.3	-1.2	20.0*	-0.1
O=C(NCc1cccs1)C1C(=O)Nc2ccccc2C(=O)N1C1CCCC1 (stereo not drawn)	.	.	.	.	-1.0
O=C(c1ccc(Cl)cc1[N+](=O)[O-])N(Cc1ccccc1)Cc1ccccc1	-1.4	73.3*	0.0	.	.
C=CCOC(=O)C1=C(C)NC(SC)=C(C#N)C1c1cccs1 (stereo not drawn)	1.1	-3.9	-1.4	2.2	-0.9
COc1ccccc1OCCCn1c(=O)oc2ccc(C)cc21	1.0	2.1	0.9	2.4	-1.2
Cc1ccc(C(=O)Nc2ccccc2C(=O)N2CC3(C)CC2CC(C)(C)C3)cc1 (stereo not drawn)	-2.1	92.6*	-2.1	1.9	-0.9
COc1ccc(NC(=S)N2CCC3CC2c2cc(-c4ccc5c(c4)OCO5)ccc23)c(OC)c1 (stereo not drawn)	.	.	.	.	0.1
O=C(Nc1ccccc1C(=O)NCCCn1ccnc1)c1ccccc1	-2.0	14.0	0.6	0.0	-0.7
COc1ccc(C2CC(O)(c3ccccc3)Oc3cc(OC)ccc32)cc1 (stereo not drawn)	4.5	92.0*	0.5	-4.8	-0.4
Cc1cc(C(=O)N/N=C/c2cc(N=Nc3ccccc3)ccc2O)n[nH]1	.	88.8*	.	-2.1	0.0
O=C(COc1ccc(Cl)cc1Cl)N/N=C1\CCCc2ccccc21	0.6	46.0	2.2	-2.5	-0.4

Assay outcomes (PubChem BioAssay)
